The results in this text go back to ChEMBL document CHEMBL4715819, “Bicyclic Helical Peptides as Dual Inhibitors Selective for Bcl2A1 and Mcl-1 Proteins” (J Med Chem, 2018).

As a reminder, the IC50 is the concentration that inhibits the measured activity by half.

In data set [1] the target is T1, Bcl-2-related protein A1 (Homo sapiens) (UniProt Q16548).
T1 sequence (whole entry): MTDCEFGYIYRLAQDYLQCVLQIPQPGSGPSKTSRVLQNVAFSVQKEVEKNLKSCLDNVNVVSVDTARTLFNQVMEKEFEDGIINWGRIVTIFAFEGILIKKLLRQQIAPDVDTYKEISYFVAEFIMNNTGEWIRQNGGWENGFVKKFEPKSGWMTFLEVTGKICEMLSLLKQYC
The experiment in a line: Binding affinity to human Bcl2A1 incubated for 2 hrs by FBid based competitive FP assay.

Data set [2] concerns the target Induced myeloid leukemia cell differentiation protein Mcl-1 (Homo sapiens, UniProt Q07820). The data set is described as follows: Binding affinity to human Mcl1 incubated for 2 hrs by FBid based competitive FP assay.
Data set [3] addresses T2, Bcl-2-like protein 2 (Homo sapiens) (UniProt Q92843).
T2 sequence (whole entry): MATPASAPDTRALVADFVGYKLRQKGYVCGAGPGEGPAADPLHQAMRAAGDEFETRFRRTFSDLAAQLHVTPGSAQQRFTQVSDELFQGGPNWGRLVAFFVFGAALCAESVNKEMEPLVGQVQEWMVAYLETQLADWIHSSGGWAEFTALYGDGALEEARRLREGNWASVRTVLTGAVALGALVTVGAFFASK
The data set is described as follows: Binding affinity to human Bcl-w incubated for 2 hrs by FBid based competitive FP assay.

Data set [4] addresses Bcl-2-like protein 1 (Homo sapiens) (UniProt Q07817). The experiment in a line: Binding affinity to human Bcl-xL incubated for 2 hrs by FBid based competitive FP assay.
Data set [5] concerns SK-MEL-28. The data set is described as follows: Cytotoxicity in human SK-MEL-28 cells assessed as reduction in cell viability incubated for 48 hrs by MTT assay. The format is functional, cell-based. Put shortly: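 SK-MEL-28 cells grown in DMEM with 10% FBS and penicillin/streptomycin. Peptide applied over a concentration series for 48 h. Viability read by MTT, and IC50 taken from the dose–response.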
In general terms: Tetrazolium dyes change colour on reduction, which living cells bring about.

Data set [6] has as its system SK-MEL-28. The data set is described as follows: Toxicity in human SK-MEL-28 cells at 50 uM incubated for 30 mins by LDH release assay. It is filed as cell-based. Conditions: sk-mel-28, 0.5 h.
For data set [7], the target named is Bcl-2-like protein 11/Bcl-2-related protein A1 (Homo sapiens) (UniProt O43521+Q16548). The experiment in a line: Inhibition of Bcl2A1-Bim interaction in human SK-MEL-28 cells at 30 uM incubated for 24 hrs by immunoprecipitation assay. The format is cell-based.
The target in data set [8] is Induced myeloid leukemia cell differentiation protein Mcl-1/Bcl-2-like protein 11 (Homo sapiens) (UniProt Q07820+O43521). The experiment in a line: Inhibition of Mcl1-Bim interaction in human SK-MEL-28 cells at 30 uM incubated for 24 hrs by immunoprecipitation assay. The format is cell-based.
Data set [9] has as its system SK-MEL-28. The data set is described as follows: Synergistic cytotoxicity in human SK-MEL-28 cells assessed as reduction in cell viability at 1.25 to 30 uM incubated for 48 hrs in presence of etoposide by MTT assay. It is filed as functional, cell-based. The following applies: dose 1.25-30 µM.

Structures are written as SMILES. Activity calls are given as the source filed them. The calls are words filed in the database; no cut-off is given here. Positions of bridges follow the written chain, without caps; N, C: chain ends. Non-standard residues stand in square brackets, D forms with d. Residues, ends and D or L forms follow the SMILES beside them. ξ: configuration not given here. *: point of attachment. S5 = C=CCCC[C@](C)(N)C(=O)O; Propionyl = CCC(=O)*; ξDap = NCC(N)C(=O)O

Chain of Induced myeloid leukemia cell differentiation protein Mcl-1/Bcl-2-like protein 11 (Homo sapiens) (O43521 whole entry, looked up): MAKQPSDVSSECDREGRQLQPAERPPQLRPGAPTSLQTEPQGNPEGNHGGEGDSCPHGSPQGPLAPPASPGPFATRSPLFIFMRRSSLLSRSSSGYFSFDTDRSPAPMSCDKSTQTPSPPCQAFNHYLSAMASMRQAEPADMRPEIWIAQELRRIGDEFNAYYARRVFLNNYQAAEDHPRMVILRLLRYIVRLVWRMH
Chain of Induced myeloid leukemia cell differentiation protein Mcl-1/Bcl-2-like protein 11 (Homo sapiens) (Q07820 whole entry, looked up): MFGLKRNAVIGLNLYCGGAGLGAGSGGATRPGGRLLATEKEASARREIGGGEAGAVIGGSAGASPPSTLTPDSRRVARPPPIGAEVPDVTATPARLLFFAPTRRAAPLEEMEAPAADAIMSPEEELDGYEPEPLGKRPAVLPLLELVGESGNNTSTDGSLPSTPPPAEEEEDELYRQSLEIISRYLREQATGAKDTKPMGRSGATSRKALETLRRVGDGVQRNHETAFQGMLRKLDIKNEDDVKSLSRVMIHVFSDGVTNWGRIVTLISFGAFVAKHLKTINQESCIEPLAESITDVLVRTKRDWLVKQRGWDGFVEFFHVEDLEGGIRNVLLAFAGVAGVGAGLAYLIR
Chain of Bcl-2-like protein 11/Bcl-2-related protein A1 (Homo sapiens) (O43521 whole entry, looked up, one chain of several): as the sequence (O43521 whole entry, looked up) above
Chain of Bcl-2-like protein 1 (Homo sapiens) (Q07817 whole entry): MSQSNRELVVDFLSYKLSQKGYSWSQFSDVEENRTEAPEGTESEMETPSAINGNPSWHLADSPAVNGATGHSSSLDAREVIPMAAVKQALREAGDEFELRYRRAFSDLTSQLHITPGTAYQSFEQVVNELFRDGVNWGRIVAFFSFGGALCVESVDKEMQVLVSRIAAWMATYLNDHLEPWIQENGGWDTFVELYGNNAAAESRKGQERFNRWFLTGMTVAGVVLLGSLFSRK
Chain of Induced myeloid leukemia cell differentiation protein Mcl-1 (Q07820 whole entry): as the sequence (Q07820 whole entry, looked up) above

Take `CCC(=O)NCC1NC(=O)[C@@](C)(NC(C)=O)CCC/C=C/CCC[C@@](C)(C(=O)N[C@@H](CC(C)C)C(=O)N[C@@H](CC(C)C)C(=O)N[C@@H](CCCNC(=N)N)C(=O)N[C@H]2CCCCNC(=O)C[C@@H](C(=O)N[C@@H](Cc3ccccc3)C(N)=O)NC(=O)[C@H](CC(=O)O)NC(=O)CNC(=O)[C@H]([C@@H](C)CC)NC2=O)NC(=O)[C@H](C)NC(=O)[C@H]([C@@H](C)CC)NC1=O` (stereo not given in full) (Ac-[S5][ξDap](Propionyl)IA[S5]LLRKIGDDF-NH2; staple (E) 1-5; lactam 9-13): the outcome (in [1]; in data set [2]; in the data set on SK-MEL-28 [9]) was Active. Moreover, the result in data set [3] and in data set [4] was inactive. In addition, the Activity entry with SK-MEL-28 [5] is “Dose-dependent effect”; with SK-MEL-28 [6], “Non-Toxic”. Also, in the data set on SK-MEL-28 [5] (SK-MEL-28, 48 h), the IC50 turned out to be 8.8 µM. For the same molecule, the inhibition entry in data set [7] and in data set [8] was “Active” each time.
